# Shown are actives, neighbours in structure and some others; about 6.4% of the full set was active somewhere.
# EBV gp42 block: Epstein-Barr virus gp42 inhibitors, primary screen, biochemical, uHTS, fluorescence polarization. Fluorescence polarization binding assay, mP read-out. inhibition, % (tested at 21.74 µM). actives 0.42% (n = 220,000). AID 1085, 2008; in the data active = inhibition above about 50%
# Target sequence (Q1HVG2 whole entry, looked up): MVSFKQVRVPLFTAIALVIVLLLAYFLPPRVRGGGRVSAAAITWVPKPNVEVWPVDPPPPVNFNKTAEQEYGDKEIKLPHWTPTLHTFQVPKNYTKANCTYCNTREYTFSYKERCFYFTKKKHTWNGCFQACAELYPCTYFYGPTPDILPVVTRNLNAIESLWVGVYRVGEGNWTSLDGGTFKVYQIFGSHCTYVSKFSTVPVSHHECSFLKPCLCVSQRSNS
# Tb MetRS inh: T. brucei MetRS inhibitors, primary screen, biochemical, luminescence. methionyl-tRNA synthetase (Trypanosoma brucei brucei). purified T. brucei MetRS, ATP depletion, Kinase-Glo luminescence. inhibition, % at 11.9 µM. actives 0.4% (n = 360,000). AID 624268, 2012;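 active = inhibition above a per-plate cutoff of the control wells' mean inhibition plus 3 SD, cut at about 5.5% in these data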;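 also: 0% = DMSO wells median and 100% = median of wells with control inhibitor compound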
#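 Dosing: 11.9 µM single point; system: parasite MetRS enzyme; technique: luminescence of leftover ATP; times: 15 min enzyme-compound preincubation, 2 h reaction, 10 min detection, 25 °C; replicates: each compound tested once; read-out basis: percent inhibition relative to median high and low control wells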
# WT yeast gro inh: growth inhibition of WT strain, primary screen, mitochondrial fusion inhibitor project, WT and mutant strains, chemical genetic | actives 2.1% (n = 190,000) | mitochondrial fusion phenotypic screen | inhibition, % at 10 µM; in the data active = inhibition above about 58%; tested in S. cerevisiae
# NR3A LBD binder: binders of NR3A ligand-binding domain, primary screen, biophysical, differential scanning fluorimetry, uHTS | Glutamate receptor ionotropic, NMDA 3A (GRIN3A) ligand-binding domain | NR3A LBD differential scanning fluorimetry, Tm shift; 0% = protein alone, 100% = glycine-bound protein | Tm shift relative to glycine control, % at 25 µM | actives 2.5% (n = 340,000) | AID 1259313, 2017;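 active = melting temperature shift of at least 10% of the positive control shift, at one fixed dose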
# MPTP inh: mitochondrial permeability transition pore inhibitors, primary screen, biochemical, isolated mouse mitochondria, absorbance. Ca2+ swelling absorbance, 30 min. inhibition, % at 10 µM. actives 1.4% (n = 360,000);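 active = inhibition of 50% or more, scaled per plate between neutral and stimulator controls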;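 also: 0% = DMSO wells given calcium and 100% = 1 mM EGTA wells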
# CHOP inh: inhibitors of CHOP promoter induction, primary screen, cell-based, unfolded protein response, luciferase reporter. AID 2732, 2010. inhibition, % at 10 µM. CHO-K1 CHOP-promoter luciferase, tunicamycin-induced, 15-18 h. actives 3.8% (n = 220,000);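 active = compounds that reduced the stress-induced luciferase reporter signal by more than about 70% of percent inhibition, limit read from the data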;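 also: 0% = tunicamycin plus vehicle and 100% = wells without tunicamycin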
# Active calls of the source: *; nt = no result shown.
SMILES,EBV gp42 block,Tb MetRS inh,WT yeast gro inh,NR3A LBD binder,MPTP inh,CHOP inh
Cc1ccc(OC(C)C(=O)Nc2ccc(S(=O)(=O)Nc3cc(C)on3)cc2)cc1 (stereo not given),-5,0,-11,16*,-1,-14
CC(=O)c1ccc(NC(=O)CSc2ccsc2[N+](=O)[O-])cc1,51*,-2,-10,12*,4,6
CN1CC=C2C(C#N)=C(N)C(C#N)(C#N)C(c3ccsc3)C2C1 (stereo not given),24,-1,19,1,-4,-9
CCCN=C(C)c1c(-c2ccccc2)[nH]n(-c2nc3ccccc3s2)c1=O,2,0,19,1,1,72*
CCOC(=O)c1c(/N=C/N(C)C)sc(/C=N/Nc2ccccc2)c1-c1ccccc1Cl,-16,0,11,-18,5,2
Cc1cccc(-c2nnc(NC(=O)c3ccco3)s2)c1,nt,0,nt,24*,1,nt
CCn1cc(C(=O)OCC(=O)c2cc(C)n(-c3cccc(C(F)(F)F)c3)c2C)c(=O)c2ccc(C)nc21,-40,-1,68*,-3,4,44
Cc1cc(C)nc(S/C=C/C(=O)c2ccccc2F)n1,-2,-1,nt,0,3,85*
Cc1cc(C)cc(NC(=S)NCCCO)c1,0,0,-9,0,-1,6
COc1ccccc1/C=C\C=N\n1c(-c2ccc(Cl)cc2Cl)n[nH]c1=S,11,1,65*,-9,0,19
C/C(=N\Nc1nc2ccccc2[nH]1)c1ccccn1,nt,2,nt,nt,-1,nt
CCc1nc2c(OCc3cccc(Cl)c3)cccn2c1N(C)C(C)=O,nt,0,nt,nt,1,nt
CN(C)c1nc2c(cnn2C)c(=O)[nH]1,nt,0,nt,0,-1,nt
Cn1c(CNC(=O)c2ccco2)nnc1SCC(=O)Nc1ccccc1Cl,nt,0,nt,13*,0,nt
COC(=O)CC/C(C)=N\Nc1ccc([N+](=O)[O-])cc1[N+](=O)[O-],-12,-1,8,2,11,75*
Cc1noc(NC(=O)c2cccc(Cl)c2Cl)c1C#N,-12,0,-8,0,0,13
Cc1cc(N/N=C/c2ccc([N+](=O)[O-])o2)nc2ccccc12,-4,0,2,14*,5,-88
CCOc1cc(/C=C2\SC(=N)N(c3nonc3N)C2=O)ccc1OCC(N)=O,-17,1,-4,-5,-1,0
Cc1nc(CC(=O)N2CCN(S(=O)(=O)c3ccccc3C#N)CC2)cs1,7,-1,0,2,0,29
O=S(=O)(c1ccc(Br)s1)N1CCN(Cc2ccc3c(c2)OCO3)CC1,-17,0,61*,4,-3,62
Cc1ccc(C)c(N2CCN(C(=O)c3ccc(CSc4nc5ccncc5[nH]4)cc3)CC2)c1,0,0,1,-4,0,72*
COC(=O)c1ccc(CNC(=O)COC(=O)Cc2ccsc2)cc1,-1,-2,0,-2,-1,19
CCCOc1ncnc2c1[nH]c1ccccc12,10,0,-4,2,26,72*
Cc1ccc(C(C2=C(O)CC(C)(C)CC2=O)C2C(=O)CC(C)(C)CC2=O)s1 (stereo not given),-11,0,7,2,2,4
O=C(NC(=S)Nc1ccc(NC(=O)c2ccccc2)cc1)c1ccc(F)cc1,nt,-1,nt,20*,1,nt
SMILES,EBV gp42 block,Tb MetRS inh,WT yeast gro inh,NR3A LBD binder,MPTP inh,CHOP inh
CC(C)NC(=O)NC1C2CC3CC(C2)CC1C3 (stereo not given),-1,0,nt,13*,1,6
Nc1nc(-c2ccc3c(c2)CCCC3)cs1,2,-1,81*,-2,0,48
OC(CNCC1COc2ccccc2O1)COCc1cccs1 (stereo not given),-11,-1,-4,1,-2,3
CC(C)(C)c1ccc(-c2noc(CCC(=O)NCc3ccco3)n2)cc1,-8,-1,38,3,1,85*
O=C(Nc1ccc(Cl)cc1)N(Cc1nnc2n1CCCCC2)c1ccccc1,-13,-1,27,9,-1,1
COC(=O)c1oc2ccc(Br)cc2c1NC(=O)CN1CCN(C)CC1,nt,0,nt,-2,1,nt
CCOCCn1c(CN(Cc2ccccc2)Cc2ccccc2)nc2c1c(=O)n(C)c(=O)n2C,-12,0,27,-2,1,80*
C=CCn1c(NCc2ccc(N(C)C)cc2)nc2ccccc21,-13,-1,-2,3,-1,4
Cc1nnc(NC(=O)Nc2cccc(Cl)c2)s1,2,-1,3,-26,1,49
Cc1ccc2cc3cc(C(=O)NCc4ccc5c(c4)OCO5)oc3nc2c1,-38,-1,-4,3,-2,68
CCN(CC)CCN(C(=O)c1ccc(S(=O)(=O)N(CC)c2ccccc2)cc1)c1nc2c(OC)ccc(OC)c2s1,nt,1,nt,12*,-1,nt
COc1ccc(OC)c(NC(=O)C23CCC(C)(C(=O)O2)C3(C)C)c1 (stereo not given),-8,-1,16,1,4,31
S=C(Nc1ccc(N2CCOCC2)cc1)Nc1ccc2nc(-c3ccco3)c(-c3ccco3)nc2c1,111*,-1,19,-2,4,19
CCCCN1C(=O)/C(=C/C=C2\Oc3ccccc3N2CC)SC1=S,104*,-1,10,-3,3,29
Cc1c(N(C)C)nc2ccccc2c1N,-15,1,14,1,0,26
O=C(Nc1ccccc1)c1ccc2nc(-c3ccco3)c(-c3ccco3)nc2c1,-4,0,-5,-19,2,-29
COc1ccc(Cn2c(/C=C/c3ccccc3)nc3ccccc32)cc1,-6,-1,21,-4,5,47
CN(C)c1ccc(-n2cccc2/C=C/[N+](=O)[O-])cc1,-14,0,9,2,-1,92*
Cc1cc(C(=O)N/N=C/c2ccc(-c3cccc(Br)c3)o2)n[nH]1,-16,1,nt,15*,4,-13
CCNC(=O)NC(=O)COC(=O)c1ccccc1SCC(=O)NC(=O)NCC,-20,0,-1,4,0,-4
O=c1oc(CCO)cc2ccc(C#Cc3ccsc3)cc12,nt,0,nt,-9,-1,nt
Cc1ccc(/C(N)=N/OC(=O)c2ccc(C)cc2Cl)cc1,-9,0,0,197*,0,-5
COCCNC(=O)/C(C#N)=C/c1c(N2CCN(c3ccccc3)CC2)nc2c(C)cccn2c1=O,nt,0,nt,1,1,nt
Cc1ccc(C(=O)N2CC=C(c3ccccc3)CC2)s1,nt,0,nt,-4,-1,nt

# Screening results deposited in PubChem BioAssay by several laboratories.
